Measured values: ChEMBL document CHEMBL3124871, “Synthesis and pharmacological characterization of 1-benzyl-4-aminoindole-based thyroid hormone receptor β agonists” (Bioorg Med Chem, 2014)
pEC50, pIC50: −log10 of the molar value.

Columns and labels:
[1] = molecular target: T1, Thyroid hormone receptor beta (Homo sapiens, UniProt P10828); assay: Displacement of [125I]-Triiodothyronine from human recombinant TRbeta1 ligand binding domain after 2 to 3 hrs by beta counting
T1 sequence (P10828 whole entry): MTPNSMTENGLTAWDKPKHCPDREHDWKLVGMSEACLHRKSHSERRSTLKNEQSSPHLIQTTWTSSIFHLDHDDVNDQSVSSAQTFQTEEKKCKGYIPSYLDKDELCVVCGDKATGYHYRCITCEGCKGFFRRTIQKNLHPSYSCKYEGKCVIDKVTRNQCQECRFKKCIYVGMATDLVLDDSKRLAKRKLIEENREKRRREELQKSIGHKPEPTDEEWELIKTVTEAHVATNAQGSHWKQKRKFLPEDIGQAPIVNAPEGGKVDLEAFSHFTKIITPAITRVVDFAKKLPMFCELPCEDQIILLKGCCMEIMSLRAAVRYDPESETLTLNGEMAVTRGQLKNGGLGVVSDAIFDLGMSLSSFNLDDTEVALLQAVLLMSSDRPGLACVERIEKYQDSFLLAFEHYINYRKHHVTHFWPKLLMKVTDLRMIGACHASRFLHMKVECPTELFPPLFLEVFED

[2] = tested on: CV-1; assay: Selectivity ratio of EC50 for human recombinant transfected in CV-1 cells to EC50 for human recombinant TRbeta1 transfected in CV-1 cells; type: cell-based
Method in brief: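 CV-1 monkey kidney cells grown in DMEM with 10% FBS for 24 h at 37 °C and 5% CO2. Transfected (FuGENE) with hTRα1 or hTRβ1 plus a SEAP reporter for 24 h, then exposed to T3 or test compound for 8-10 h. SEAP was read as A405 of p-nitrophenol (pH 9.8, 30 min, RT). EC50 was set against T3 max = 100%; mean of four experiments; α/β ratio of EC50s.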

[3] = molecular target: T1, Thyroid hormone receptor beta; assay: Agonist activity at human recombinant TRbeta1 transfected in CV-1 cells after 8 to 10 hrs by alkaline phosphatase reporter gene assay; type: cell-based
[4] = molecular target: T2, Thyroid hormone receptor alpha (Homo sapiens, UniProt P10827); assay: Agonist activity at human recombinant TRalpha1 transfected in CV-1 cells after 8 to 10 hrs by alkaline phosphatase reporter gene assay; type: cell-based
T2 sequence (P10827 whole entry): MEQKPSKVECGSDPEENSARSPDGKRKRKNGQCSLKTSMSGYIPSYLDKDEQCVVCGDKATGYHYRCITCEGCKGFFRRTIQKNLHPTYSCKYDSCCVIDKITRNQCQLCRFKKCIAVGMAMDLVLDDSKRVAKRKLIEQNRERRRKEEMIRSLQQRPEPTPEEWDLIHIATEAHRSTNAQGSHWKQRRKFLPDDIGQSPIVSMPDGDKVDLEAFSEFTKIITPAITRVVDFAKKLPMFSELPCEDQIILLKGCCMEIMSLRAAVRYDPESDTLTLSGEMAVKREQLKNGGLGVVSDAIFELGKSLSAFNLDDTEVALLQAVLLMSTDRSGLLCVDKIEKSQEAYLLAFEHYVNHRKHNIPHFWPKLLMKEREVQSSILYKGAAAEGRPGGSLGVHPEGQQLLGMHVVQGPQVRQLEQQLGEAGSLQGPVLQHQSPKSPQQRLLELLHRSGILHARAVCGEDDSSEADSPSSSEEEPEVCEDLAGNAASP

[5] = molecular target: T2, Thyroid hormone receptor alpha; assay: Displacement of [125I]-Triiodothyronine from human recombinant TRalpha1 ligand binding domain after 2 to 3 hrs by beta counting
[6] = tested on: Rattus norvegicus; assay: Reduction in plasma LDL-cholesterol in cholesterol-fed Sprague-Dawley rat at 50 ug/kg/day, po qd for 1 week measured 3 to 6 hrs post last dose (reference value: 51 +/- 15 mg/dl); type: functional
[7] = tested on: Rattus norvegicus; assay: Toxicity in cholesterol-fed Sprague-Dawley rat assessed as total T4 level at 50 ug/kg/day, po qd for 1 week measured 3 to 6 hrs post last dose (reference value: 3.8 +/- 0.9 ug/dl); type: organism-based; details: in vivo, 0.05 mg/kg
[8] = tested on: Rattus norvegicus; assay: Toxicity in cholesterol-fed Sprague-Dawley rat assessed as TSH level at 50 ug/kg/day, po qd for 1 week measured 3 to 6 hrs post last dose (reference value: 62 +/- 7 ng/dl); type: organism-based; details: in vivo, 0.05 mg/kg
[9] = tested on: Rattus norvegicus; assay: Toxicity in cholesterol-fed Sprague-Dawley rat assessed as TSH level at 50 ug/kg/day, po qd for 1 week measured 3 to 6 hrs post last dose (reference value: 3.0 +/- 1.0 uIU/ml); type: organism-based; details: in vivo, 0.05 mg/kg
[10] = tested on: Rattus norvegicus; assay: Reduction in plasma free cholesterol in cholesterol-fed Sprague-Dawley rat at 50 ug/kg/day, po qd for 1 week measured 3 to 6 hrs post last dose (reference value: 36 +/- 9 mg/dl); type: functional
[11] = tested on: Rattus norvegicus; assay: Toxicity in cholesterol-fed Sprague-Dawley rat assessed as heart rate at 50 ug/kg/day, po qd for 1 week measured 3 to 6 hrs post last dose (reference value: 383.0 +/- 26.7 bpm); type: organism-based; details: in vivo, 0.05 mg/kg
[12] = tested on: Rattus norvegicus; assay: Reduction in plasma HDL-cholesterol in cholesterol-fed Sprague-Dawley rat at 50 ug/kg/day, po qd for 1 week measured 3 to 6 hrs post last dose (reference value: 22 +/- 6 mg/dl); type: functional
[13] = tested on: Rattus norvegicus; assay: Reduction in plasma total cholesterol in cholesterol-fed Sprague-Dawley rat at 50 ug/kg/day, po qd for 1 week measured 3 to 6 hrs post last dose (reference value: 190 +/- 49 mg/dl); type: functional
[14] = tested on: Rattus norvegicus; assay: Reduction in plasma triglyceride level in cholesterol-fed Sprague-Dawley rat at 50 ug/kg/day, po qd for 1 week measured 3 to 6 hrs post last dose (reference value: 62 +/- 25 mg/dl); type: functional
[15] = tested on: Rattus norvegicus; assay: Toxicity in cholesterol-fed Sprague-Dawley rat assessed as heart weight at 50 ug/kg/day, po qd for 1 week measured 3 to 6 hrs post last dose (reference value: 1.14 +/- 0.12 g); type: organism-based; details: in vivo, 0.05 mg/kg
[16] = tested on: HepG2; assay: Selectivity ratio of EC50 for human recombinant transfected in human HepG2 cells to EC50 for human recombinant TRbeta1 transfected in human HepG2; type: cell-based
[17] = molecular target: T1, Thyroid hormone receptor beta; assay: Agonist activity at human recombinant TRbeta1 transfected in human HepG2 cells after 8 to 10 hrs by alkaline phosphatase reporter gene assay; type: cell-based
[18] = species on record: Homo sapiens; assay: Reduction in cholesterol level in coronary heart disease patient with hyperlipidemia relative to placebo-control; type: functional; design: scale not given: the % may be the effect or the level left
[19] = species on record: Homo sapiens; assay: Reduction in triglyceride level in coronary heart disease patient with hyperlipidemia relative to placebo-control; type: functional; design: scale not given: the % may be the effect or the level left

SMILES	pIC50 [1]	Ratio EC50 [2]	pEC50 [3]	pEC50 [4]	pIC50 [5]	also measured
Cc1c(CCC(=O)O)c2ccccc2n1Cc1ccc(O)c(C(C)C)c1	6.12	1	7.43	7.41	5.89	
Cc1c(CC(=O)O)c2ccccc2n1Cc1ccc(O)c(C(C)C)c1		3	6.82	6.35		
Cc1c(CCCC(=O)O)c2ccccc2n1Cc1ccc(O)c(C(C)C)c1	6.54	4.8	7.43	6.74	5.47	
N[C@@H](Cc1cc(I)c(Oc2ccc(O)c(I)c2)c(I)c1)C(=O)O [LIOTHYRONINE]						Activity [6]: 28 mg/dL; Activity [7]: 0.9 µg/dL; Activity [8]: 31 ng/dL; Activity [9]: 0.1 uIU/ml; Activity [10]: 22 mg/dL; Activity [11]: 430 bpm; Activity [12]: 22 mg/dL; Activity [13]: 123 mg/dL; Activity [14]: 61 mg/dL; Activity [15]: 1.25 g
Cc1c(CC(=O)NCC(=O)O)c2ccccc2n1Cc1ccc(O)c(C(C)C)c1	6.37				5.09	
Cc1cc2cc(NC(=O)C(=O)O)ccc2n1Cc1ccc(O)c(C(C)C)c1	5.82				6.64	
Cc1ccc(NC(=O)C(=O)O)c2ccn(Cc3ccc(O)c(C(C)C)c3)c12	7.27	1.5	6.30		6.72	Ratio EC50 [16]: 2.5; pEC50 [17]: 6.72
N[C@H](Cc1cc(I)c(Oc2cc(I)c(O)c(I)c2)c(I)c1)C(=O)[O-].O.[Na+] [DEXTROTHYROXINE SODIUM]						Activity [18]: 12%; Activity [19]: 15%
